Screening results: PubChem BioAssay, several laboratories
Compounds with a hit are over-represented: about 2.1% of the library has one in this group of screens.
zVAD death inh: L929 zVAD cell death inhibition; L929 zVAD necroptosis rescue, ATP luminescence, 24 h; with zVAD 60 µM; viability rescue, % at 10 µM; 0.38% of 220,000 active; AID 1377;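 active = activation, scaled between plate controls, above about 75%, limit read from the data; inactive = activation under that limit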
STAT1 blocker: STAT1 signaling inhibition; NIH 3T3 STAT1-luciferase reporter, IFN-gamma, luminescence; inhibition, % at 5.5 µM; 0.35% of 200,000 active; AID 920;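 active = inhibition above a set limit, the mean inhibition across all tested compounds plus 3 SD, cut at about 34% in these data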
STAT3 activator: STAT3 signaling activation; U3A cells, IL-6 STAT3-luciferase reporter, luminescence; 100% = signal with IL-6 EC80 alone; activation (% of control), % at 5.6 µM; 0.91% of 190,000 active;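 active = activation above the screen-wide mean of compound activation plus 3 SD, cut at about 130% in these data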
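System – human U3A cells carrying STAT3-luciferase construct · Probe or stimulus – Interleukin-6, 33 ng/mL · Schedule – compound 1 h, then IL-6 6 h at 37 °C · Signal – luminescence from STAT3-driven luciferase reporter · Evaluation – percent of IL-6-only median luminescence · Benchmarks – IL-6-only high control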
STAT3 inh-1: reduces IL-6 driven STAT3 reporter signal. inhibition, % at 5.5 µM. U3A cells, IL-6 STAT3-luciferase reporter, luminescence; host cell line lacks STAT1. AID 862. 0.89% of 190,000 active;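 active = inhibition above the mean inhibition across all screened compounds plus 3 SD, cut at about 44% in these data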
TNF necrop inh: inhibitors of TNF-alpha induced necroptosis in Jurkat FADD-/- cells | 0.068% of 220,000 active | Jurkat FADD-/- TNF necroptosis rescue, ATP luminescence, 24 h; 0 = TNF only, 100 = no-TNF cells | AID 463075 | activation (protection from cell death), % at 10 µM;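 active = activation, meaning protection from cell death, of at least 50% relative to plate controls; inactive = activation below 50%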;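 also: necroptosis triggered by 40 ng/mL TNF-alpha added together with compound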
STAT3 inh-2: STAT3 inhibition, confirmation assay. shares compounds with STAT3 inh-1. U3A cells, IL-6 STAT3 luciferase reporter, luminescence; cell line lacks STAT1. inhibition, % at 5.7 µM. 45% of 1,200 active. AID 1265;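 active = inhibition above the hit cutoff computed for the primary STAT3 screen, cut at about 44% in these data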
NFkB inh STAT3ct: inhibits NF-kappaB, counter-screen to STAT3 inhibitors; shares compounds with STAT3 inh-1; HEK293T NF-kB luciferase reporter, TNF-alpha induced; inhibition, % at 5.7 µM; 36% of 1,200 active;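 active = inhibition above the mean of solvent-only control wells plus 3 SD, cutoff set per campaign, cut at about 13% in these data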
STAT1 inh 2: STAT1 inhibition in STAT3 inhibitor counter-screen | shares compounds with STAT3 inh-1 | NIH 3T3 STAT1-luciferase reporter, IFN-gamma induced, luminescence | inhibition, % at 5.7 µM | 27% of 1,200 active;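 active = inhibition above the mean plus 3 SD of solvent-only control wells, limit set per screening run, cut at about 16% in these data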
Each line names hits and unclear results; the compound was inactive in the other large screens (follow-up assays come after a bar, where shown).

Cc1nc2ccc(NC(=O)c3cc(S(=O)(=O)N(C)c4ccccc4)ccc3Cl)cc2s1	STAT3 inh-1 55 | STAT3 inh-2 64 | NFkB inh STAT3ct 26 | STAT1 inh 2 27
CC(C)C(=O)Nc1ccc2nn(-c3ccccc3)nc2c1	STAT3 inh-1 48 | STAT3 inh-2 inactive | NFkB inh STAT3ct inactive | STAT1 inh 2 inactive
CN(Cc1ccccc1)S(=O)(=O)c1ccc(NC(=S)NC(=O)C2CCCCC2)cc1	none
CCCCc1ccc(Nc2ncnc3nc[nH]c23)cc1	STAT3 inh-1 52 | STAT3 inh-2 inactive | NFkB inh STAT3ct inactive | STAT1 inh 2 inactive
CCOC(=O)C1CCCc2c1[nH]c1ccc(Cl)cc21 (centres undefined)	none
O=C(CCCN1C(=O)/C(=C\c2ccccc2)SC1=S)Nc1ccc(O)cc1	none
CC(C)C(=O)NNS(=O)(=O)c1ccccc1[N+](=O)[O-]	none
CN1CCN(c2ccc(NC(=O)c3cccs3)cc2)CC1	none
CCCCCOc1ccc(Br)cc1CSC(=N)N	STAT3 inh-1 49 | STAT3 inh-2 63 | NFkB inh STAT3ct 23 | STAT1 inh 2 21
Cc1ccc(OCc2n[nH]c(=S)n2-c2ccccc2)cc1C	none
CC(C)c1nnc(NC(=O)c2ccc3c(c2)OCO3)s1	STAT3 inh-1 79 | STAT3 inh-2 48 | NFkB inh STAT3ct inactive | STAT1 inh 2 inactive
Cc1cccc(C2NC(=O)c3c(sc(C)c3C)N2)c1O (centres undefined)	none
COc1ccc(-[n+]2c(C)cc(/C=C3\Sc4ccccc4N3C)cc2C)cc1	STAT3 inh-1 85 | STAT3 inh-2 85 | NFkB inh STAT3ct 56 | STAT1 inh 2 inactive
CCc1ccc(NC(=O)c2cc(C)on2)cc1	STAT3 inh-1 49 | STAT3 inh-2 inactive | NFkB inh STAT3ct inactive | STAT1 inh 2 inactive
Cc1ccc(S(=O)(=O)NCC(=O)NCc2ccncc2)cc1	none
CN(C)/C=C/C(=O)c1cnc(-c2ccc(Cl)cc2)s1	STAT3 inh-1 43.4 | STAT3 inh-2 inactive | NFkB inh STAT3ct inactive | STAT1 inh 2 inactive
CC(=O)Nc1ccnc(-c2cccnc2)n1	none
COc1cccc(NC(=O)Nc2ccc3c(c2)nc(C)n3C)c1	STAT3 inh-1 53.7 | STAT3 inh-2 inactive | NFkB inh STAT3ct inactive | STAT1 inh 2 inactive
Cc1nn(C)c(C(=O)NCc2ccc(Cl)cc2)c1Cl	STAT3 inh-1 56 | STAT3 inh-2 65 | NFkB inh STAT3ct 14 | STAT1 inh 2 20
CCc1ccc(NC(=O)c2cc(C(C)C)on2)cc1	STAT3 inh-1 48 | STAT3 inh-2 inactive | NFkB inh STAT3ct inactive | STAT1 inh 2 inactive
Cc1ccsc1/C=N/Nc1ncnc2nc[nH]c12	none
Cc1sc2ncnc(N3CCN(CCOc4ccc(Cl)cc4)CC3)c2c1C	STAT3 inh-1 76.3 | STAT3 inh-2 76.9 | NFkB inh STAT3ct 24.7 | STAT1 inh 2 19.6
Cc1nn2cc(-c3ncc(C(F)(F)F)cc3Cl)cnc2c1Br	STAT3 inh-1 47.1 | STAT3 inh-2 46.9 | NFkB inh STAT3ct inactive | STAT1 inh 2 inactive
O=C(c1cc(-c2ccc3c(c2)OCO3)on1)N1CCOCC1	STAT3 inh-1 52 | STAT3 inh-2 inactive | NFkB inh STAT3ct inactive | STAT1 inh 2 inactive
Cc1ccc(NC(=O)c2cc(C)on2)cc1	none
CCOC(=O)c1cnn(-c2ccc(Cl)cc2)c1C1CCN(C(=O)OC(C)(C)C)CC1	none
COc1ccc2nc(NC(=O)C3CCCN(S(=O)(=O)c4cccs4)C3)sc2c1 (centres undefined)	none
CN(CCCC(=O)Nc1ccncc1)S(=O)(=O)c1ccc(Cl)cc1	STAT3 inh-1 47 | STAT3 inh-2 inactive | NFkB inh STAT3ct inactive | STAT1 inh 2 21
Cc1nc(NCCc2ccc(S(N)(=O)=O)cc2)c2c(C)c(C)sc2n1	STAT3 inh-1 54 | STAT3 inh-2 48 | NFkB inh STAT3ct inactive | STAT1 inh 2 30
O=C(Nc1cccc(Cl)c1)Nc1ccnc(-c2cccnc2)n1	STAT3 inh-1 55 | STAT3 inh-2 65 | NFkB inh STAT3ct inactive | STAT1 inh 2 inactive
N#CC1=C(N)Oc2c(oc(CO)cc2=O)C1c1ccsc1 (centres undefined)	none
CC(C)(C)NC(=O)NC(=O)CSc1n[nH]c(-c2ccccc2Br)n1	none
CCc1ccc2[nH]c(=O)c(CN(Cc3ccccc3OC)C(=O)Nc3ccccc3OC)cc2c1	none
COc1cc(NC(=O)C2CCCN(S(=O)(=O)c3ccc4c(c3)oc(=O)n4C)C2)cc(OC)c1 (centres undefined)	none
CC(c1ccccc1)c1nnc(NC(=O)c2ccc3c(c2)OCO3)s1 (centres undefined)	none (no result: STAT1 blocker, STAT3 activator, STAT3 inh-1)
O=C1CCCN1c1ccc(S(=O)(=O)N2CCC(c3ccccc3)CC2)cc1	STAT3 inh-1 69.1 | STAT3 inh-2 55.8 | NFkB inh STAT3ct inactive | STAT1 inh 2 inactive
COc1ccc(C(=O)OCC(=O)NC(=O)NC2CCCC2)c(OC)c1	none
Cc1ccc(S(=O)(=O)NCc2ccncc2)cc1	STAT3 inh-1 68 | STAT3 inh-2 inactive | NFkB inh STAT3ct 21 | STAT1 inh 2 25
O=C(NCCC1=CCCCC1)c1ccc(Cl)cc1	STAT3 inh-1 47 | STAT3 inh-2 inactive | NFkB inh STAT3ct inactive | STAT1 inh 2 inactive
COc1ccccc1N1CCN(CC(=O)c2c(N)n(C)c(=O)n(C)c2=O)CC1	none
COc1ccc(-c2nc3ccccc3s2)cc1O	STAT3 inh-1 92 | STAT3 inh-2 53 | NFkB inh STAT3ct inactive | STAT1 inh 2 inactive
CCCc1n[nH]c2c1/C(=N/O)CC(c1ccccc1)C2 (centres undefined)	STAT3 inh-1 45 | STAT3 inh-2 44 | NFkB inh STAT3ct inactive | STAT1 inh 2 inactive
CN1CCc2c(sc3c2C(=O)NC(c2ccco2)N3)C1 (centres undefined)	none
Cc1ccnc(NC(=O)/C=C/c2ccccc2[N+](=O)[O-])c1	none
CCOC(=O)N1CCC(Nc2ncnc3c2cnn3-c2ccc(C)cc2C)CC1	STAT3 inh-1 64 | STAT3 inh-2 49 | NFkB inh STAT3ct 14 | STAT1 inh 2 inactive
Clc1ccc(CCNc2ncnc3nc[nH]c23)cc1	STAT3 inh-1 52 | STAT3 inh-2 inactive | NFkB inh STAT3ct inactive | STAT1 inh 2 inactive
Cc1cc(C(F)(F)F)nc(SCCN2CCOCC2)c1C#N	none
O=C(Nc1ccc(-c2nc3ccccc3s2)cc1)C1=COCCO1	STAT3 inh-1 54 | STAT3 inh-2 77 | NFkB inh STAT3ct 60 | STAT1 inh 2 31
